For assay [1], the system named is Aorta. The assay is described as follows: Vasorelaxant activity on Wistar rat aorta ring assessed as inhibition of phenylephrine-induced contraction at 100 uM in absence of endothelium. The assay is classed as functional. Further details: scale not given: the % may be the effect or the level left.
Assay [2] in a line: Antioxidant activity assessed as ABTS radical scavenging activity after 1 min by TEAC method.
Assay [3] can be described thus: Antioxidant activity against iodophenol-induced chemiluminescence by horseradish peroxidase/perborate/luminol system. The assay is classed as functional. The essentials: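 Total antioxidant capacity read by enhanced chemiluminescence. Reagent was assay buffer plus tablets A and B, which supply luminol, p-iodophenol enhancer and perborate oxidant. Values come from a Trolox standard curve (Trolox 20 μg mL⁻¹ in H2O) and are reported as mM Trolox equivalent; n=3.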

Assay [4] relates to Aorta. The assay is described as follows: Vasorelaxant activity on Wistar rat aorta ring assessed as inhibition of phenylephrine-induced contraction at 100 uM in presence of endothelium. The assay is classed as functional. Further details: scale not given: the % may be the effect or the level left.

Take `COc1cc([C@H]2OC[C@]3(O)[C@@H](c4ccc(O)c(OC)c4)OC[C@H]23)ccc1O`: the Activity with Aorta [1] was 29%; in assay [2] it was 5.1 mM; in assay [3], 6.31 mM; in the assay on Aorta [4], 24.4%.
`C[C@@H]1O[C@@H](O[C@@H]2[C@@H](O)[C@H](OCCc3ccc(O)c(O)c3)O[C@H](CO)[C@H]2OC(=O)/C=C/c2ccc(O)c(O)c2)[C@H](O)[C@H](O)[C@H]1O`: the Activity in assay [2] is 5.3 mM; in assay [3] it was 8.2 mM.
For the compound `COc1cc([C@H]2OC[C@]3(O)[C@@H](c4ccc(O)c(OC)c4)OC[C@]23O)ccc1O` [PRINSEPIOL], the Activity in the assay with Aorta [1] was 5.3%; in assay [2], 5.33 mM; in assay [3] it was 6.7 mM; in the assay with Aorta [4], 29.3%.
Consider `COc1cc([C@H]2OC[C@]3(O)[C@@H](c4ccc(O[C@@H]5O[C@H](CO)[C@@H](O)[C@H](O)[C@H]5O)c(OC)c4)OC[C@]23O)ccc1O`, for which the Activity came out at 0% in the assay with Aorta [1], 2.92 mM in assay [2], 1.84 mM in assay [3] and 20.4% in the assay with Aorta [4].
As for `COc1cc([C@H]2OC[C@@H]3[C@@H](c4ccc(O[C@@H]5O[C@H](CO)[C@@H](O)[C@H](O)[C@H]5O)c(OC)c4)OC[C@]23O)ccc1O`, the Activity in the assay with Aorta [1] amounted to 1.7%; in assay [2] it was 2.51 mM; in assay [3] it was 1.44 mM; with Aorta [4] it was 2.5%.

Source of the values: ChEMBL document CHEMBL1151248, “New lignans from the roots of Valeriana prionophylla with antioxidative and vasorelaxant activities” (2004).
